The text below walks through data of the RNAGym collection of RNA variant scans (doi:10.1126/science.aae0568).

This sample holds only a part of the variants without activity.

B1: tRNA (parent)
chain: GUUCCGUUGGCGUAAUGGUAACGCGUCUCCCUCCUAAGGAGAAGACUGCGGGUUCGAGUCCCGUACGGAACG

This series covers variants of B1. Nature of the series: yeast fitness relative to wild type (ratio to wild type); higher = fitter; tRNA-Arg(CCU), competitive growth, 37 C, YPD. The procedure, abridged:
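Amplicons of the tRNA-Arg(CCU) gene were sequenced, 100-nucleotide paired-end, from the start population and from each end population of a pooled yeast competition. The competition, in six parallel replicates, lasted 24 hours in YPD at 37°C. Fitness relative to wild type was calculated from changes in genotype frequencies. Genotypes had to have ≥ 100 starting reads, and estimates < 0.5 were set to 0.5.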
In the case of C5G U16A A21C A37C G68A, the yeast fitness is at most 0.5.

With C5U A20U G67A, the yeast fitness came out at 0.882. Under C5G U19C G25A stands 0.716.

With C5U A20U A36U, the yeast fitness is at most 0.5. Consider C5G U35A G63C, for which the yeast fitness is at most 0.5.

As for C5G U64C, the yeast fitness was found to be 0.978. Under C5G U8A G52C U53A stands at most 0.5; under C5U A20C A43G, 0.658.

With C5U A14C C34G A37U A40U, the yeast fitness is at most 0.5.

C5U A15G A70U: the yeast fitness came out at 0.696. Under C5G U8G A14G A43C G48A stands 0.544. Next, C5G U26C A37G C60A: at most 0.5. For the variant C5G U8C C27G C33G U35A C49U, the yeast fitness was at most 0.5. As for C5G U13C C24U C49U, the yeast fitness was 0.526.

In the case of C5U A15C U32A G52C C62G U64C, the yeast fitness is at most 0.5. C5G U26C C34G C55A A69U: the yeast fitness was at most 0.5. Next, C5G U16A C34G G39C C55A A57C: at most 0.5; C5G U8C G12A C46U G68A: at most 0.5. Next, C5U A14U G48A C66U: at most 0.5; C5G U26C G44A C62A: at most 0.5; C5G U8A A14G: at most 0.5. For C5G U28G G38C C62G, the yeast fitness is at most 0.5. Next, C5G U13A C31G G50A G67A A69G: at most 0.5; C5U A15U C55A: at most 0.5; C5G U13C C34A A57U: at most 0.5. C5U A14U C27G: the yeast fitness was at most 0.5. Next, C5G U32A C34U: at most 0.5; C5U A15U C29U C31U C34U U64C: at most 0.5.

For the variant C5G U59A A65G, the yeast fitness turned out to be 0.667. As for C5U A20C G68C, the yeast fitness stood at 0.542. Under C5G U47C A65C stands 0.558; under C5G U7C C11G C31G, at most 0.5.

For C5U A20G U47C, the yeast fitness was at most 0.5.

Take C5U A14U C55G A65G: the yeast fitness came to 0.566. Next, C5G U8A G39A: at most 0.5; C5G U7A A20C C31G C34U C62A: at most 0.5. Next, C5U A20U C30U C46U U47G: at most 0.5. Take C5U A20G C49G G52A A57C: the yeast fitness was at most 0.5.

For C5G U26C G44A A69U, the yeast fitness is at most 0.5. Under C5G U26C A36C stands 0.547; under C5U A15U C29U C31U C34U, 0.519. Next, C5G U16A C61U: 0.589; C5U A14G C33U G50C C55U A57G: at most 0.5. Under C5G U13A U19A C30U A70U stands at most 0.5; under C5G U19C G67C, 0.682. On to C5G U35G C49A, for which the yeast fitness was at most 0.5.

With C5U A14C A45C, the yeast fitness is at most 0.5. For the variant C5G U16A A43G, the yeast fitness was 0.573. Next, C5U A15U U35C A45C: at most 0.5; C5G U8A G39A C55U A70C: 0.623. Under C5G U8C C55G stands at most 0.5. Under C5G U19C U35A A43C A65C stands at most 0.5; under C5G U8G C11G C49A G52C, at most 0.5; under C5G U13C A21G C49A, at most 0.5. With C5G U16A U19G A20C C27U C29U C30U A70U, the yeast fitness is at most 0.5. Under C5U A15G C22G G41A A45U U47A C62U stands at most 0.5; under C5G U13A G23A G38A G48A C60A, at most 0.5; under C5G U7G G38A A40C G56A C60U C61G, at most 0.5. Under C5G U26C U32A stands 0.604; under C5U A20C G23C C24U C31U, at most 0.5; under C5G U19G C22U U32C G56A A65C, at most 0.5. Next, C5U A21G A42U G50C: at most 0.5; C5U A15G C46G: 0.892; C5U A14U C24G: at most 0.5.

For C5G U26A A40U G63C, the yeast fitness was at most 0.5.

Consider C5G U7C, for which the yeast fitness stood at 0.787. On to C5U A20U A70U, for which the yeast fitness worked out at 0.842. Next, C5G U59G: 0.62.

Take C5G U59C: the yeast fitness was 0.852. Next, C5G U8A A36U A42G G50A A57G: at most 0.5; C5G U7A A15C U28A: at most 0.5. Under C5G G58A G67C stands 0.687; under C5U A20U C49A, at most 0.5. On to C5U A14C A15U G17A U26C A42U A45C G63C G68U, for which the yeast fitness is at most 0.5. Under C5U A20G U32G C33G C55U stands at most 0.5; under C5G U47A G52A G68C, at most 0.5; under C5G U8C A14C C29A C31G U54A, at most 0.5. Take C5G U26C A45C G63A: the yeast fitness is at most 0.5.

As to C5G U26C A69C, the yeast fitness was 0.617.

Turning to C5G U35A C60A, the yeast fitness was at most 0.5. Consider C5U A14C A42G A65C, for which the yeast fitness was at most 0.5. Under C5G U54A stands 0.666; under C5G U54G, 0.654. For the variant C5G U16C C33U C66A, the yeast fitness is at most 0.5. Next, C5G U47A G68C: 0.565; C5G U35C: 0.71; C5U A14G U28C U64C: at most 0.5. Under C5U A14G A45G A69C stands at most 0.5; under C5G U54C G56A, 0.729; under C5G U16C, 0.722.

Regarding C5G G56A C62G, the yeast fitness turned out to be 0.543.

With C5G U8G C11G C49U C61G, the yeast fitness was at most 0.5. Turning to C5G U19C U26A C55U, the yeast fitness is at most 0.5. Under C5U A15U stands 0.671. Next, C5U A15U G51C C61G C62G: 0.776.

With C5U A21G A37G G39C G44C C46A U54C A65C, the yeast fitness was at most 0.5.

With C5U A14G A36G G68C, the yeast fitness was at most 0.5. Next, C5G U28G G58C C62U G63C U64G: 0.628; C5G U13C A43G G50C: 0.566. Next, C5U A20U C24U C27U A45G: at most 0.5; C5G U7C A14U C24U C46G C62U C66U: at most 0.5; C5U A14C C29U C33A C49U C55G: at most 0.5. Next, C5G U35C A69C: 0.551; C5U A20C G44C: 0.573.

For C5U A21C U54C A65U, the yeast fitness was 0.643.

For C5U A14U C30U G39C C60A A70C, the yeast fitness was at most 0.5.

For C5U A20C C66U, the yeast fitness was found to be 0.616.

Consider C5U A20C C66A, for which the yeast fitness was 0.51. As to C5G U7G U13A C30A A43C U53C, the yeast fitness amounted to 0.876. Next, C5U A21G A45G: 0.638; C5G U16A C31G A65U C66A: at most 0.5; C5G U7C U26G C60G: at most 0.5. For C5U A20G C46G C49G, the yeast fitness is at most 0.5.

As to C5U A14G A43G, the yeast fitness was 0.553.

As for C5U, the yeast fitness is 0.987. Under C5G U28C A70G stands 0.641; under C5U A14U A21G G68C, 0.588; under C5G U26C G44A A70U, 0.546. Next, C5G U32A C62G: at most 0.5; C5G U32A C62U: 0.532; C5G U8C A21C C33U U59G: at most 0.5. Under C5G U13A A20G U35A A40G G63U stands at most 0.5; under C5G U7G A36U G41A C49G, at most 0.5; under C5G U28G G38C C62G C66U, at most 0.5. Consider C5G U26C G44A, for which the yeast fitness was found to be 0.529.

As to C5G U7C U8A, the yeast fitness amounted to 0.56.

On to C5G U16A C33A, for which the yeast fitness was at most 0.5. Under C5G U13A C22G C29G A40U U54C C61G stands 0.588; under C5U A20U C60A, at most 0.5.

With C5U A14G U28C, the yeast fitness turned out to be 0.562.

C5U A15U C30G C33G A40G A42G A43U U54G: the yeast fitness was at most 0.5.

C5G U13C A37U G51C A57C: the yeast fitness was at most 0.5. Under C5U A15U G23C A45U C62A stands at most 0.5; under C5U A15C C27U C29U A57C, at most 0.5; under C5G U8A U28C G51A A69C, at most 0.5. Under C5U A15G A20C U26C G41C G67C stands 0.593; under C5G U13C, 0.875. Under C5G U13A stands 0.906.

For C5U A20U U26A G52A, the yeast fitness is at most 0.5.

Consider C5G U13C A21C G68A, for which the yeast fitness is at most 0.5.

Regarding C5U A15G G17C C66U, the yeast fitness was at most 0.5. Under C5U A15C C29U G58C stands at most 0.5.

As for C5U A14G U16A C30U, the yeast fitness is at most 0.5.

Regarding C5G U8C G12A U28A A65G, the yeast fitness is at most 0.5. Under C5G U8A C29A U35C stands at most 0.5; under C5G U28G, 0.699.

For the variant C5G G67C, the yeast fitness worked out at 0.99. Next, C5G G67A: 0.86. Under C5G U32A A57G stands 0.549; under C5G G56A U59G, at most 0.5. Next, C5U A14G U26C C30U A42C C61U: at most 0.5; C5U A14G A15U U28A C33G G41C G56A: at most 0.5. With C5U A14C C27U C33G C55G C61U, the yeast fitness was at most 0.5. Under C5G U13A C22G C29G A40U C62U stands at most 0.5; under C5G U13C A43C, at most 0.5; under C5G U26C A65U, 0.67. On to C5G U16C G67A, for which the yeast fitness is at most 0.5. Under C5G U7G C61U stands 0.649; under C5G G56C, 0.662.

In the case of C5U A15C G18A U35C A42G, the yeast fitness is at most 0.5. Under C5G U7C A14C G51C stands 0.697. Under C5G U8C A36G A40C stands 0.55. Next, C5G U8C G10C G52A: at most 0.5. As to C5U A20U C62A G67A A70G, the yeast fitness amounted to 0.747. Consider C5G U13C C24U C49U A70G, for which the yeast fitness is at most 0.5. Turning to C5G G56A G58C, the yeast fitness worked out at 0.756. Under C5G U47G stands 0.611.
